Reference: ChEMBL document CHEMBL3826940, “Amphipathicity Determines Different Cytotoxic Mechanisms of Lysine- or Arginine-Rich Cationic Hydrophobic Peptides in Cancer Cells” (J Med Chem, 2016)
pIC50: −log10 of the molar value. Calls of active or inactive are those of the source. The calls are words filed in the database; no cut-off is given here.

How the values were obtained:
A549 = assay: Cytotoxicity against human A549 cells assessed as cell viability after 24 hrs by MTT assay; format: functional, cell-based; conditions: A549, 24 h
Outline: (§1)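 MTT viability assay. Cells were seeded at 1 × 10^4 cells/well in complete medium and grown 24 h. Medium was replaced with fresh medium containing peptide over a concentration series and incubated 24 h. MTT (5 mg/mL) was added for 4 h, formazan was dissolved in DMSO, and A490 was read. IC50 was derived from mean ± SD of three independent experiments.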

[1] = Hemolytic activity in mouse RBC after 1 hr; format: ADME, cell-based, Erythrocyte; conditions: red blood cells
Outline: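 Heparinized fresh mouse blood: RBCs were washed three times in 0.9% saline and diluted to 4.0 × 10^8 cells/mL. Peptides at various concentrations were incubated with the RBCs 1 h at 37 °C. After centrifugation at 1000 rpm for 10 min, supernatant absorbance was read at 540 nm, with 1% Triton X-100 set as 100% hemolysis.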

[2] = Cytotoxicity against human 293T cells assessed as cell viability after 24 hrs by MTT assay; format: cell-based, HEK-293T; conditions: Homo sapiens, HEK-293T; outline: as §1
HUVEC = assay: Cytotoxicity against HUVEC assessed as cell viability after 24 hrs by MTT assay; format: cell-based, Homo sapiens; conditions: Homo sapiens, HUVEC; outline: as §1
MCF7 = assay: Cytotoxicity against human MCF7 cells assessed as cell viability after 24 hrs by MTT assay; format: functional, cell-based; conditions: MCF7, 24 h; outline: as §1
HeLa [3] = assay: Cytotoxicity against human HeLa cells assessed as lethality at 5 uM at 0 degC after 30 mins by MTT assay; format: functional, cell-based
Outline: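 HeLa cells were incubated with peptide over a range of concentrations at 0 or 37 °C for 30 min. Lethality was then measured by MTT, with A490 read after DMSO solubilization.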

HeLa [4] = assay: Cytotoxicity against human HeLa cells assessed as cell viability after 24 hrs by MTT assay; format: functional, cell-based; outline: as §1
[5] = Drug uptake in plasma membrane of human HeLa cells at 5 uM after 2 to 30 mins using iridium dye labeled compound by confocal microscopic method; format: ADME, cell-based
Outline: (§2)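 Peptides were labelled at the N-terminal His with [Ir(ppy)2(H2O)2]OTf: 200 μM each, mixed 1:1 in PBS, 2 h at 37 °C in the dark. HeLa cells (1 × 10^5 per dish, grown 24 h) were exposed to 5 μM labelled peptide. Live-cell confocal images were taken at 0, 5 and 15 min (excitation 403 nm, emission 500–560 nm).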

HeLa [6] = assay: Induction of apoptosis in human HeLa cells assessed as caspase-3 activation at 5 uM measured up to 4 hrs by caspase-glo assay; format: functional, cell-based
Outline: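 Cells in 96-well plates were exposed to 5 μM peptide for 5, 10, 15 or 30 min, or 1, 2, 3 or 4 h. Caspase-Glo 3/7 reagent was added, the plate shaken 30 s and incubated 2 h at room temperature, and luminescence was read.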

HeLa [7] = assay: Cytotoxicity against human HeLa cells assessed as cell mortality at 5 uM after 5 mins by Hoechst 33342/propidium iodide staining-based assay; format: functional
Outline: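 HeLa cells treated with 5 μM peptide were co-stained with Hoechst 33342 (stains all nuclei) and propidium iodide (stains only membrane-compromised cells). Fluorescence imaging was done at time points up to 30 min.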

HeLa [8] = assay: Induction of morphological changes in human HeLa cells assessed as membrane fragmentation at 5 uM after 30 mins by microscopic method; format: functional, cell-based
Outline: (§3)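 HeLa cells were co-incubated with 5 μM peptide for 30 min. Morphology was then examined under the microscope.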

[9] = Cytotoxicity against HLF assessed as cell viability after 24 hrs by MTT assay; set-up: species or system Homo sapiens; conditions: Homo sapiens, HLF; outline: as §1
HeLa [10] = assay: Cytotoxicity against human HeLa cells assessed as cell mortality at 5 uM after 5 mins by MTT assay; format: functional, cell-based
HeLa [11] = assay: Induction of morphological changes in human HeLa cells assessed as membrane leakage at 5 uM after 30 mins by microscopic method; format: functional, cell-based; outline: as §3
HeLa [12] = assay: Drug uptake in human HeLa cells at 5 uM after 15 mins using iridium dye labeled compound by confocal microscopic method; format: ADME, cell-based; conditions: 0.25 h; outline: as §2

Drug uptake (HeLa [12]) | Molecule | pIC50 (A549) | HC50 at 1 h [1] | pIC50 [2] | pIC50 (HUVEC) | pIC50 (MCF7) | Activity (HeLa [3]) | pIC50 (HeLa [4]) | Drug uptake [5] | Activity (HeLa [6]) | Activity (HeLa [7]) | Activity (HeLa [8]) | pIC50 [9] | Activity (HeLa [10]) | Activity (HeLa [11])
 | H-HGGRLLRLLRRLLRLLR-NH2 | 5.37 | 2900 nM | 5.02 | 5.08 | 5.60 | Active | 5.43 | Active | inactive | Active | Active | 5.20 | Active | Active
Active | CC(C)C[C@@H](NC(=O)[C@@H](CCCNC(=N)N)NC(=O)[C@@H](CC(C)C)NC(=O)[C@@H](CC(C)C)NC(=O)[C@@H](CCCNC(=N)N)NC(=O)[C@@H](CCCNC(=N)N)NC(=O)[C@@H](CC(C)C)NC(=O)[C@@H](CCCNC(=N)N)NC(=O)[C@@H](CC(C)C)NC(=O)[C@@H](CC(C)C)NC(=O)[C@@H](CCCNC(=N)N)NC(=O)[C@@H](CC(C)C)NC(=O)[C@@H](CC(C)C)NC(=O)[C@@H](CCCNC(=N)N)NC(=O)CNC(=O)CNC(=O)[C@H](N)Cc1cnc[nH]1)C(N)=O |  |  |  |  |  |  | 5.39 |  |  |  |  |  |  | 
